The target of test [1] is Histone lysine demethylase PHF8 (Homo sapiens, UniProt Q9UPP1). The experiment in a line: Inhibition of KDM7B (unknown origin) using H3K4me3K9me2 and 2-oxoglutarate as substrate after 1 hr by matrix-assisted laser desorption ionization time of flight mass spectrometry. In a few lines:
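Enzyme (0.5 mg/mL) was reacted with 5 μM H3K4me3K9me2 peptide, 0.5 mM 2-oxoglutarate, 20 μM Fe(II), 20 μM ZnCl2, 0.5 mM ascorbate, 150 mM KCl, glutathione and DTT in 10 mM Tris-HCl pH 8.0 for 1 h at 37 °C. Inhibition was calculated from the remaining H3K9me2, and IC50 was taken as the concentration halving H3K9me2 removal. Values are means of two experiments.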

Test [2] concerns the target T1, Lysine-specific demethylase 4C (Homo sapiens, UniProt Q9H3R0).
T1 sequence (Q9H3R0 whole entry): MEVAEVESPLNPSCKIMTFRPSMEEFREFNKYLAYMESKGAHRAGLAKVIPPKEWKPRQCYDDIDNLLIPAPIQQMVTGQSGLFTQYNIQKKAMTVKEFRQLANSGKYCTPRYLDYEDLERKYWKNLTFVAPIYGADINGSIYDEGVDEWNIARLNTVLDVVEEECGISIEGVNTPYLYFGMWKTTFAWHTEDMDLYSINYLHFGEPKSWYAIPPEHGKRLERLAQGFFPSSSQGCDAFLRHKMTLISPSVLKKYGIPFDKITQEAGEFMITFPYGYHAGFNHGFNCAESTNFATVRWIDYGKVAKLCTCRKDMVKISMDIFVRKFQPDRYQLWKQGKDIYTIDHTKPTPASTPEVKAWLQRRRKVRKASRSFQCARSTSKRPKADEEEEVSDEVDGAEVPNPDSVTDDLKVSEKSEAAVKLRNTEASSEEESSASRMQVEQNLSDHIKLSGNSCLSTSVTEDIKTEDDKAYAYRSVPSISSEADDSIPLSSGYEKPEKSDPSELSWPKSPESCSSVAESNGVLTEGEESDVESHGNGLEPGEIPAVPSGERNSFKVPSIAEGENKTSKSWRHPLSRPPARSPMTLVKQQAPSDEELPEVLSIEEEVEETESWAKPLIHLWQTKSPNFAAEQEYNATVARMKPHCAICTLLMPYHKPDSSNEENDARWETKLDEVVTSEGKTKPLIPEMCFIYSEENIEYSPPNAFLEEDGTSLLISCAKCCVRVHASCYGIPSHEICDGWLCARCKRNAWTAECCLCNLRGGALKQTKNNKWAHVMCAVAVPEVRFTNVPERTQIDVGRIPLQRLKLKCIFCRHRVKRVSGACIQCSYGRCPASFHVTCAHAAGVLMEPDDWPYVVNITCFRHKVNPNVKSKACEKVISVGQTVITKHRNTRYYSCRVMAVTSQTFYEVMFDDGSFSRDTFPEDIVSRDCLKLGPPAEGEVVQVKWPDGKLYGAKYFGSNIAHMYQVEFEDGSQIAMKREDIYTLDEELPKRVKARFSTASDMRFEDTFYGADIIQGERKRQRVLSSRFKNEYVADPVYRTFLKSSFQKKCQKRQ
The test can be described thus: Inhibition of KDM4C (unknown origin) using H3K9me3 peptide and 2-oxoglutarate as substrate after 1 hr by FDH-coupled assay.

The next test relates to HeLa. The experiment in a line: Growth inhibition of human HeLa cells after 48 hrs by MTT assay. In kind it is functional. In a few lines: (§1)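 Cells were seeded at 5000/well in RPMI 1640 with 10% FBS and allowed to attach overnight, then exposed for 48 h at 37 °C in 5% CO2. MTT was added for 3 h, and the dye was solubilized in HCl–2-propanol and read at 560 nm (reference 750 nm).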
(Tetrazolium assays rely on reduction of a dye to a coloured formazan, in cell work by metabolically active cells.)

In test [3] the target is T2, Lysine-specific demethylase 7A (Homo sapiens, UniProt Q6ZMT4).
T2 sequence (Q6ZMT4 whole entry): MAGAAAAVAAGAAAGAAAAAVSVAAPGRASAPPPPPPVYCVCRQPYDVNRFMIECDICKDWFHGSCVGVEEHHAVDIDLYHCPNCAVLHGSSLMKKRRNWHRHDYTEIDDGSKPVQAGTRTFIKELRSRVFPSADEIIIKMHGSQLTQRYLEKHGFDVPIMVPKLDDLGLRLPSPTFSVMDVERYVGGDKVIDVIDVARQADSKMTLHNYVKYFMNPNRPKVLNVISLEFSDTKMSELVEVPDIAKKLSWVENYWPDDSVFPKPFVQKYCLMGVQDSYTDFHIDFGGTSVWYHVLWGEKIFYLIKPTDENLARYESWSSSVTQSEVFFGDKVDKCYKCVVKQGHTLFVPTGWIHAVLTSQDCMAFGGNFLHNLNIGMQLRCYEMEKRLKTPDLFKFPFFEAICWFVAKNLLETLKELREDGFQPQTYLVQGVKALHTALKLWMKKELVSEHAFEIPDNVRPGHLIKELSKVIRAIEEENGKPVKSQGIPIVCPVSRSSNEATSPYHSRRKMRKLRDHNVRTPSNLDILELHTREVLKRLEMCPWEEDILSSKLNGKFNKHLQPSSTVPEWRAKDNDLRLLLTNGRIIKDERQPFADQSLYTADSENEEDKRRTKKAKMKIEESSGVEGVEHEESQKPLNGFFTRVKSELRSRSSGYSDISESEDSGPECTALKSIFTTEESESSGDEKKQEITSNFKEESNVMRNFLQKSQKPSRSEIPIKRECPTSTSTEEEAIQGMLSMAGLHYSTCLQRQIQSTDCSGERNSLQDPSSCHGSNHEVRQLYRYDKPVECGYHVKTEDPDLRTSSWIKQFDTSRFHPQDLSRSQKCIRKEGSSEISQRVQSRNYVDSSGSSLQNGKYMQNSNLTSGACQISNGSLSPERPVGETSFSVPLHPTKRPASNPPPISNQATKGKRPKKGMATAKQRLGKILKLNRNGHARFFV
The experiment in a line: Inhibition of KDM7A (unknown origin) using K27me2 peptide as substrate by MALDI assay.

A short description of test [4]: Growth inhibition of human KYSE-150 cells after 48 hrs by MTT assay. The format is functional. As to conditions: KYSE-150, 48 h. In a few lines: as §1

Molecules are shown by their SMILES. Where only a bound is given, the exact number is not on record here.

The term IC50 denotes the concentration at which inhibition is half-maximal. The low end stands for greater potency, the high end for weaker potency. What is called GI50 is the concentration that inhibits growth by half. Low readings indicate more potent growth inhibition, high ones less potent growth inhibition.

Sequence of Histone lysine demethylase PHF8 (Q9UPP1 whole entry): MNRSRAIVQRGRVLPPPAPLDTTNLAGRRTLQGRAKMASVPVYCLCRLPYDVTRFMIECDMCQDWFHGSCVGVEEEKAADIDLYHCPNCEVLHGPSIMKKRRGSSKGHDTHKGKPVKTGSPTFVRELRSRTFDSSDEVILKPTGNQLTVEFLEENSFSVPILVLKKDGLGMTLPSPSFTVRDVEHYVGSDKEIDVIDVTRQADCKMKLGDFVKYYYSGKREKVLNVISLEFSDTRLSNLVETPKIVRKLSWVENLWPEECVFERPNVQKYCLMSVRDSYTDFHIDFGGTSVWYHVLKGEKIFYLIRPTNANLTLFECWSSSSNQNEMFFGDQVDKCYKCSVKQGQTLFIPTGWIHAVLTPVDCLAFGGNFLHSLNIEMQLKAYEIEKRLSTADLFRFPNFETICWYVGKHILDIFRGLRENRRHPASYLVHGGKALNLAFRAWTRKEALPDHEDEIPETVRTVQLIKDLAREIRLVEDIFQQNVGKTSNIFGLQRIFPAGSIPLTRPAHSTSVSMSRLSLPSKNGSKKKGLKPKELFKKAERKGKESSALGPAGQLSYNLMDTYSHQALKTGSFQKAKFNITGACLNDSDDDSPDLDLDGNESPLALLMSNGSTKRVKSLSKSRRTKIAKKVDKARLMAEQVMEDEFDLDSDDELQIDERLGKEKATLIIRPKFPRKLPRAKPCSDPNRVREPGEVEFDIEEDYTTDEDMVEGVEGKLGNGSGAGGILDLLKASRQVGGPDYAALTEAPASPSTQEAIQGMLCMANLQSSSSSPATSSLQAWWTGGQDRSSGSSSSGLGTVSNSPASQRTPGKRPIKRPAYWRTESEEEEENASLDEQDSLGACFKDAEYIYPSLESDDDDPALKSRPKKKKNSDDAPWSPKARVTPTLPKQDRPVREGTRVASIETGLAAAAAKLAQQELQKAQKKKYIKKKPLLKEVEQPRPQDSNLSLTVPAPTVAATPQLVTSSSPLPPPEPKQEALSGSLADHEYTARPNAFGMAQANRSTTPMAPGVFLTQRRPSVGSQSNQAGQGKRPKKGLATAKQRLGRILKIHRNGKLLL

In the case of `CN(C)CCCCCCCCC(=O)N(O)CCC(=O)O`, the IC50 in test [1] was found to be 19 µM; in test [2] it was 2.2 µM; in test [3], 1.6 µM. The GI50 (in the test on HeLa; in test [4]) was more than 470 µM each time.
For `O=C(O)CCN(O)C(=O)CCCCCCCCC1CC1`, the IC50 in test [1] came out at 1.2 µM; in test [2], 83 µM; in test [3], 0.2 µM. Also, the results for the GI50 (with HeLa; in test [4]) were 40 µM and 16 µM, respectively.

For the origin of these results see ChEMBL document CHEMBL2424657, “Identification of the KDM2/7 histone lysine demethylase subfamily inhibitor and its antiproliferative activity” (J Med Chem, 2013).
